ChEMBL document CHEMBL1123571, “[(6,7-Dichlorobenzo[b]thien-5-yl)oxy]acetic acids and 1,1-dioxides. 1. A structurally novel class of diuretics with hypotensive activity” (1987)
Where “and” joins values, the source holds several entries; their conditions need not be identical. Equal values may be shown once.

Experiments:
Rattus norvegicus [1] = assay: Hypotensive activity was determined in Spontaneously hypertensive rats (SHR) and initial blood pressure was determined at 50 mg/kg oral dose; format: functional
Rattus norvegicus [2] = assay: Hypotensive activity was determined in Spontaneously hypertensive rats (SHR) and peak decrease in systolic blood pressure on third day,2h post administration of 50 mg/kg oral dose was determined; format: functional, Artery
How it was run: (§1)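 Okamoto-Aoki spontaneously hypertensive rats were dosed orally every day with compound suspended in distilled water with Tween 80. Systolic BP was taken by tail-cuff plethysmography on day 1 (predose, 2 h), day 3 (predose, 2 h) and day 5 (predose, 2 and 4 h). The value is the peak fall at day 3, 2 h postdose, ± SEM. Four rats were used in the screen and 4–8 per dose in dose-response.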

Mus musculus [3] = assay: Diuretic activity in saline loaded mice, activity is expressed as the sodium present in urine as mean milli equivalent/kg per 5 hr at 64 mg/kg oral dose; format: functional
How it was run: (§2)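 Male CD-1 mice (18–24 g), 10 per treatment group, housed five per metabolic cage. Compound was given orally in 1% saline at 10 mL/kg, with a vehicle control group. Pooled urine was analysed for sodium by flame photometry. Values are mean mequiv/kg over 0–5 h.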

Rattus norvegicus [4] = assay: Hypotensive activity was determined in Spontaneously hypertensive rats (SHR) and peak decrease in systolic blood pressure on third day,2h post administration of 30 mg/kg oral dose was determined; format: functional, Artery; how it was run: as §1
Rattus norvegicus [5] = assay: Hypotensive activity was determined in Spontaneously hypertensive rats (SHR) and initial blood pressure was determined at 30 mg/kg oral dose; format: functional
Rattus norvegicus [6] = assay: Hypotensive activity was determined in Spontaneously hypertensive rats (SHR) and initial blood pressure was determined at 3 mg/kg oral dose; format: functional
Rattus norvegicus [7] = assay: Hypotensive activity was determined in Spontaneously hypertensive rats (SHR) and peak decrease in systolic blood pressure on third day,2h post administration of 3 mg/kg oral dose was determined; format: functional, Artery; how it was run: as §1
Rattus norvegicus [8] = assay: Hypotensive activity was determined in Spontaneously hypertensive rats (SHR) and peak decrease in systolic blood pressure on third day,2h post administration of 1 mg/kg oral dose was determined; format: functional, Artery; how it was run: as §1
Rattus norvegicus [9] = assay: Hypotensive activity was determined in Spontaneously hypertensive rats (SHR) and initial blood pressure was determined at 10 mg/kg oral dose; format: functional
Rattus norvegicus [10] = assay: Hypotensive activity was determined in Spontaneously hypertensive rats (SHR) and peak decrease in systolic blood pressure on third day,2h post administration of 10 mg/kg oral dose was determined; format: functional, Artery; how it was run: as §1
Rattus norvegicus [11] = assay: Hypotensive activity was determined in Spontaneously hypertensive rats (SHR) and initial blood pressure was determined at 1 mg/kg oral dose; format: functional
Rattus norvegicus [12] = assay: Hypotensive activity was determined in Spontaneously hypertensive rats (SHR) and peak decrease in systolic blood pressure on third day,2h post administration of 25 mg/kg oral dose was determined; format: functional, Artery; how it was run: as §1
Rattus norvegicus [13] = assay: Hypotensive activity was determined in Spontaneously hypertensive rats (SHR) and initial blood pressure was determined at 25 mg/kg oral dose; format: functional
Mus musculus [14] = assay: Compound was tested for diuretic activity in saline loaded mice, activity is expressed as the sodium present in urine as mean milli equivalent/kg per 5 hr at 16 mg/kg oral dose; format: functional; how it was run: as §2
Mus musculus [15] = assay: Compound was tested for diuretic activity in saline loaded mice, activity is expressed as the sodium present in urine as mean milli equivalent/kg per 5 hr at 32 mg/kg oral dose; format: functional; how it was run: as §2
Mus musculus [16] = assay: Compound was tested for diuretic activity in saline loaded mice, activity is expressed as the sodium present in urine as mean milli equivalent/kg per 5 hr at 128 mg/kg oral dose; format: functional; how it was run: as §2
Rattus norvegicus [17] = organism: Rattus norvegicus; assay: Initial blood pressure before treatment; format: functional
How it was run: (§3)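 Grollman renal hypertension (one kidney, one wrap) in male Sprague-Dawley rats. Under pentobarbital (50 mg/kg ip) the right kidney was removed and silk sutures were tied around both poles of the left kidney. After 3 weeks, rats with systolic BP >150 mmHg were selected. Oral dosing followed. Systolic BP was measured by tail-cuff plethysmography as day/hour readings, and the change was taken against the initial pressure.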

Rattus norvegicus [18] = assay: Hypotensive activity after 10 mg/kg oral dose in rats (Change in blood pressure after treatment (day/hours)); format: functional; how it was run: as §3
Rattus norvegicus [19] = assay: Hypotensive activity after 50 mg/kg oral dose in rats (Change in blood pressure after treatment (day/hours)); format: functional; how it was run: as §3
Rattus norvegicus [20] = organism: Rattus norvegicus; assay: Change in blood pressure (Initial blood pressure- Post drug blood pressure); format: functional; how it was run: as §3

| Structure (SMILES) | Initial blood pressure (Rattus norvegicus [1]) [mmHg] | Change in BP (Rattus norvegicus [2]) [mmHg] | mequiv of Na+/kg (Mus musculus [3]) | further results |
| --- | --- | --- | --- | --- |
| O=C(O)COc1cc2c(c(Cl)c1Cl)S(=O)(=O)C(C1CCCC1)=C2 | 180 | -17 | 1.79 0-5h | – |
| O=C(O)COc1ccc(C(=O)c2cccs2)c(Cl)c1Cl [TICRYNAFEN] | 200 | -14 | 3.31 0-5h | – |
| O=C(O)COc1cc2c(c(Cl)c1Cl)S(=O)(=O)C(C1CCCCC1)=C2 | 202 | -43 | 1.25 0-5h | Change in BP (Rattus norvegicus [4]): -30 mmHg; Initial blood pressure (Rattus norvegicus [5]): 167 mmHg; Initial blood pressure (Rattus norvegicus [6]): 187 mmHg; Change in BP (Rattus norvegicus [7]): -32 mmHg |
| CC(C)CC1=Cc2cc(OCC(=O)O)c(Cl)c(Cl)c2S1(=O)=O | 176 | -14 | 3.24 0-5h | – |
| C=C(CC)C(=O)c1ccc(OCC(=O)O)c(Cl)c1Cl [ETHACRYNIC ACID] | – | – | 4.14 0-5h | – |
| O=C(O)COc1cc2ccsc2c(Cl)c1Cl | 201 | 2 | 1 0-5h | – |
| Cc1cc2cc(OCC(=O)O)c(Cl)c(Cl)c2s1 | 215 | -51 | 1.16 0-5h | Change in BP (Rattus norvegicus [8]): -42 mmHg; Initial blood pressure (Rattus norvegicus [9]): 196 mmHg; Change in BP (Rattus norvegicus [10]): -33 mmHg; Initial blood pressure (Rattus norvegicus [11]): 177 mmHg; Initial blood pressure (Rattus norvegicus [6]): 173 mmHg; Change in BP (Rattus norvegicus [7]): -37 mmHg |
| CCc1cc2cc(OCC(=O)O)c(Cl)c(Cl)c2s1 | – | – | 2.07 0-5h | Change in BP (Rattus norvegicus [12]): -13 mmHg; Initial blood pressure (Rattus norvegicus [9]): 185 mmHg; Change in BP (Rattus norvegicus [10]): -21 mmHg; Initial blood pressure (Rattus norvegicus [13]): 176 mmHg; mequiv of Na+/kg (Mus musculus [14]): 0.74 0-5h; mequiv of Na+/kg (Mus musculus [15]): 1.51 0-5h |
| O=C(O)COc1cc2cc(C3CCCC3)sc2c(Cl)c1Cl | 193 | -31 | 1.3 0-5h | – |
| CCC1=Cc2cc(OCC(=O)O)c(Cl)c(Cl)c2S1(=O)=O | 213 | -8 | 3.35 0-5h | mequiv of Na+/kg (Mus musculus [16]): 6.51 0-5h; mequiv of Na+/kg (Mus musculus [14]): 0.66 0-5h; mequiv of Na+/kg (Mus musculus [15]): 1.84 0-5h |
| O=C(O)COc1cc2cc(C3CCCCC3)sc2c(Cl)c1Cl | 178 | 2 | 1.6 0-5h | – |
| O=C(O)COc1cc2c(c(Cl)c1Cl)S(=O)(=O)C1=C2CCCC1 | 179 | -8 | 0 0-5h | – |
| CCCCc1cc2cc(OCC(=O)O)c(Cl)c(Cl)c2s1 | 173 | -47 | 0.88 0-5h | Change in BP (Rattus norvegicus [4]): -16 mmHg; Initial blood pressure (Rattus norvegicus [9]): 171 mmHg; Change in BP (Rattus norvegicus [10]): -17 mmHg; Initial blood pressure (Rattus norvegicus [5]): 173 mmHg |
| CC(C)(O)c1cc2cc(OCC(=O)O)c(Cl)c(Cl)c2s1 | 193 | -25 | 4.4 0-5h | mequiv of Na+/kg (Mus musculus [16]): 6.24 0-5h; mequiv of Na+/kg (Mus musculus [14]): 0.53 0-5h; mequiv of Na+/kg (Mus musculus [15]): 2.21 0-5h |
| CC(O)c1cc2cc(OCC(=O)O)c(Cl)c(Cl)c2s1 (stereo unspecified) | 183 | -7 | 2.86 0-5h | – |
| CC(C)Cc1cc2cc(OCC(=O)O)c(Cl)c(Cl)c2s1 | 176 | 4 | 1.29 0-5h | – |
| Cc1csc2c(Cl)c(Cl)c(OCC(=O)O)cc12 | 203 | -12 | 0.8 0-5h | – |

| Structure (SMILES) | Initial blood pressure (Rattus norvegicus [1]) [mmHg] | Change in BP (Rattus norvegicus [2]) [mmHg] | mequiv of Na+/kg (Mus musculus [3]) | further results |
| --- | --- | --- | --- | --- |
| CCCCC1=Cc2cc(OCC(=O)O)c(Cl)c(Cl)c2S1(=O)=O | 185 | -24 | 2.42 0-5h | – |
| CCCC1=Cc2cc(OCC(=O)O)c(Cl)c(Cl)c2S1(=O)=O | – | – | 3.13 0-5h | Initial blood pressure (Rattus norvegicus [17]): 166 mmHg; Post drug blood pressure (Rattus norvegicus [18]): 135 mmHg and 156 mmHg and 153 mmHg and 167 mmHg; Change in BP (Rattus norvegicus [4]): -64 mmHg; Initial blood pressure (Rattus norvegicus [5]): 202 mmHg; Initial blood pressure (Rattus norvegicus [6]): 205 mmHg; Change in BP (Rattus norvegicus [7]): -52 mmHg; mequiv of Na+/kg (Mus musculus [16]): 4.99 0-5h; mequiv of Na+/kg (Mus musculus [14]): 1.06 0-5h; mequiv of Na+/kg (Mus musculus [15]): 1.79 0-5h |
| CC(O)C1=Cc2cc(OCC(=O)O)c(Cl)c(Cl)c2S1(=O)=O (stereo unspecified) | 176 | -9 | 0.43 0-5h | – |
| CC1=Cc2cc(OCC(=O)O)c(Cl)c(Cl)c2S1(=O)=O | 180 | -25 | 4.34 0-5h | mequiv of Na+/kg (Mus musculus [16]): 6.36 0-5h; mequiv of Na+/kg (Mus musculus [14]): 1.33 0-5h; mequiv of Na+/kg (Mus musculus [15]): 2.11 0-5h |
| NS(=O)(=O)c1cc2c(cc1Cl)NCNS2(=O)=O [HYDROCHLOROTHIAZIDE] | 188 | -26 | – | Initial blood pressure (Rattus norvegicus [17]): 168 mmHg; Post drug blood pressure (Rattus norvegicus [19]): 156 mmHg and 133 mmHg and 148 mmHg and 150 mmHg; Delta blood pressure (Rattus norvegicus [20]): -18 mmHg [middle of 4 runs] |
| Cc1sc2c(Cl)c(Cl)c(OCC(=O)O)cc2c1C | 192 | -37 | 0.13 0-5h | – |
| CC1=C(C)S(=O)(=O)c2c1cc(OCC(=O)O)c(Cl)c2Cl | 165 | -17 | 0.92 0-5h | – |
| O=C(O)COc1cc2c3c(sc2c(Cl)c1Cl)CCCC3 | 177 | -12 | 0.45 0-5h | – |
| CC(C)c1cc2cc(OCC(=O)O)c(Cl)c(Cl)c2s1 | 179 | -41 | 2.52 0-5h | Change in BP (Rattus norvegicus [4]): -32 mmHg; Initial blood pressure (Rattus norvegicus [9]): 178 mmHg; Change in BP (Rattus norvegicus [10]): -14 mmHg; Initial blood pressure (Rattus norvegicus [5]): 195 mmHg; mequiv of Na+/kg (Mus musculus [14]): 1.24 0-5h; mequiv of Na+/kg (Mus musculus [15]): 1.64 0-5h |
| CCCc1cc2cc(OCC(=O)O)c(Cl)c(Cl)c2s1 | 181 | -1 | 1.74 0-5h | – |
| O=C(O)COc1cc2cc(CO)sc2c(Cl)c1Cl | 199 | -5 | 1.23 0-5h | – |
| CCC(O)c1cc2cc(OCC(=O)O)c(Cl)c(Cl)c2s1 (stereo unspecified) | 166 | -22 | 3.89 0-5h | – |
| CCC(=O)c1cc2cc(OCC(=O)O)c(Cl)c(Cl)c2s1 | 173 | -1 | 1.18 0-5h | – |
| CC(C)C1=Cc2cc(OCC(=O)O)c(Cl)c(Cl)c2S1(=O)=O | 192 | -33 | 2.58 0-5h | mequiv of Na+/kg (Mus musculus [16]): 5.32 0-5h; mequiv of Na+/kg (Mus musculus [15]): 0.88 0-5h |
| O=C(O)COc1cc2c(c(Cl)c1Cl)S(=O)(=O)C=C2 | 201 | -3 | 0.33 0-5h | – |
| CC(=O)c1cc2cc(OCC(=O)O)c(Cl)c(Cl)c2s1 | 199 | -28 | 1.16 0-5h | – |
